Assay results from ChEMBL document CHEMBL4325902, “Design, synthesis and biological evaluation of novel, orally bioavailable pyrimidine-fused heterocycles as influenza PB2 inhibitors” (Eur J Med Chem, 2019).

Legend:
[1] = Half life in human liver microsomes at 1 uM preincubated for 10 mins followed by NADPH addition measured up to 60 mins by LC/MS/MS analysis; format: ADME, Microsome
Summary of the method: (§1)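 Test compound at 1 µM with 0.5 mg/mL liver microsomal protein (CD-1 mouse, SD rat or human) in 100 mM potassium phosphate, pH 7.4. Preincubated 10 min at 37°C, then started with NADPH (1 mM generating system). Sampled at 0–60 min and stopped with cold acetonitrile containing internal standards. Compound loss gave T1/2. A no-NADPH control ran 60 min.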

[2] = Half life in CD-1 mouse liver microsomes at 1 uM preincubated for 10 mins followed by NADPH addition measured up to 60 mins by LC/MS/MS analysis; format: ADME, Microsome; summary of the method: as §1
[3] = Cytotoxicity against MDCK cells assessed as reduction in cell viability after 5 days by CCK-8 assay; format: cell-based, Canis lupus familiaris; details: dog
Summary of the method: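 MDCK cells seeded at 2×10^3 per well and grown overnight at 37°C, 5% CO2. Diluted compound (0.5% DMSO final) added without virus, then 5 days at 37°C. Viability read by CCK-8. CC50 is the concentration cutting viability to 50% of control, from a dose-response fit.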

[4] = Half life in Sprague-Dawley rat liver microsomes at 1 uM preincubated for 10 mins followed by NADPH addition measured up to 60 mins by LC/MS/MS analysis; format: ADME, Microsome; summary of the method: as §1
[5] = Half life in CD-1 mouse at 0.5 mg/kg, iv; format: ADME, organism-based; details: in vivo
Summary of the method: (§2)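 Male CD-1 mice, n=3 per dose, values are cohort means. Cassette PK: 0.5 mg/kg iv and 1 mg/kg po, both in 20% Solutol in water. Reported parameters are clearance, T1/2, Vd, AUC, Cmax, Tmax and %F.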

[6] = AUC in CD-1 mouse at 1 mg/kg, po; format: ADME, organism-based; details: in vivo; summary of the method: as §2
[7] = Tmax in CD-1 mouse at 1 mg/kg, po; format: ADME, organism-based; details: in vivo; summary of the method: as §2
[8] = Clearance in CD-1 mouse at 0.5 mg/kg, iv; format: ADME, organism-based; details: in vivo; summary of the method: as §2
[9] = Volume of distribution in CD-1 mouse at 0.5 mg/kg, iv; format: ADME, organism-based; details: in vivo; summary of the method: as §2
[10] = AUC in CD-1 mouse at 0.5 mg/kg, iv; format: ADME, organism-based; details: in vivo; summary of the method: as §2
[11] = Oral bioavailability in CD-1 mouse at 1 mg/kg; format: ADME, organism-based; details: in vivo; summary of the method: as §2
[12] = Cmax in CD-1 mouse at 1 mg/kg, po; format: ADME, organism-based; design: dose 1 mg/kg, route oral; details: in vivo; summary of the method: as §2
[13] = Tmax in CD-1 mouse at 10 mg/kg, po; format: ADME, organism-based; details: in vivo
Summary of the method: (§3)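 Male CD-1 mice, n=3 per dose, values are cohort means. Dosed 1 mg/kg iv and 10 mg/kg po, each in 20% Solutol in water. Reported parameters are Cl, T1/2, Vd, AUC, Cmax, Tmax and %F.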

[14] = AUC in CD-1 mouse at 10 mg/kg, po; format: ADME, organism-based; details: in vivo; summary of the method: as §3
[15] = Oral bioavailability in CD-1 mouse at 10 mg/kg; format: ADME, organism-based; details: in vivo; summary of the method: as §3
[16] = AUC in CD-1 mouse at 1 mg/kg, iv; format: ADME, organism-based; details: in vivo; summary of the method: as §3
[17] = Half life in CD-1 mouse at 1 mg/kg, iv; format: ADME, organism-based; details: in vivo; summary of the method: as §3
[18] = Clearance in CD-1 mouse at 1 mg/kg, iv; format: ADME, organism-based; details: in vivo; summary of the method: as §3
[19] = Volume of distribution in CD-1 mouse at 1 mg/kg, iv; format: ADME, organism-based; details: in vivo; summary of the method: as §3
[20] = Cmax in CD-1 mouse at 10 mg/kg, po; format: ADME, organism-based; design: dose 10 mg/kg, route oral; details: in vivo; summary of the method: as §3

Compound `O=C(O)[C@H]1C2CCC(CC2)[C@@H]1Nc1nc(-c2n[nH]c3ncc(F)cc23)nc2ccsc12` has a half-life at 1 µM [1] of 1.28 h, a half-life at 1 µM [2] of 0.683 h and a CC50 at 120 h [3] of 0.2 µM. It also gave a half-life at 1 µM [4] of 1.22 h.

Work on `O=C(O)[C@H]1C2CCC(CC2)[C@@H]1Nc1nc(-c2c[nH]c3ncc(F)cc23)nc2scnc12` yielded a CC50 at 120 h [3] of 1.5 µM.

`N#Cc1csc2c(N[C@H]3C4CCC(CC4)[C@@H]3C(=O)O)nc(-c3c[nH]c4ncc(F)cc34)nc12` gave a CC50 at 120 h [3] of 0.7 µM.

`O=C(O)[C@H]1C2CCC(CC2)[C@@H]1Nc1nc(-n2ccc3ncc(F)cc32)ncc1F` gave a CC50 at 120 h [3] of 1.1 µM.

For `Cn1cc(F)c2c(N[C@H]3C4CCC(CC4)[C@@H]3C(=O)O)nc(-c3c[nH]c4ncc(F)cc34)nc21`, the CC50 at 120 h [3] was 0.6 µM.

`O=C(O)[C@H]1C2CCC(CC2)[C@@H]1Nc1nc(-c2c[nH]c3ncc(F)cc23)nc2cccc(F)c12` showed a CC50 at 120 h [3] of 1.8 µM.

For `O=C(O)[C@H]1C2CCC(CC2)[C@@H]1Nc1nc(-c2c[nH]c3ncc(F)cc23)nc2ccsc12`, the half-life [5] was 2 h, the AUC [6] was 690 nM·h and the Tmax [7] was 0.4 h. For the same compound, the clearance [8] was 1.13 L/h/kg, the Vd [9] was 2.4 L/kg and the AUC [10] was 1010 nM·h. For the same compound, the half-life at 1 µM [1] was 0.828 h, the bioavailability [11] was 37% and the half-life at 1 µM [2] was 0.808 h. It also gave a CC50 at 120 h [3] of 1.5 µM, a half-life at 1 µM [4] of 0.87 h and a Cmax [12] of 0.172 µM.

In the case of `O=C(O)[C@H]1C2CCC(CC2)[C@@H]1Nc1nc(-c2c[nH]c3ncc(F)cc23)nc2ccoc12`, the CC50 at 120 h [3] is reported as 6.2 µM.

Work on `O=C(O)[C@H]1C2CCC(CC2)[C@@H]1Nc1nc(-c2c[nH]c3ncc(F)cc23)nc2c1CSC2` yielded a CC50 at 120 h [3] of 4.4 µM.

In the case of `O=C(O)[C@H]1C2CCC(CC2)[C@@H]1Nc1nc(-c2c[nH]c3ncc(F)cc23)nc2c1CCC2`, the CC50 at 120 h [3] is reported as 10 µM.

With `O=C(O)[C@H]1C2CCC(CC2)[C@@H]1Nc1nc(-c2c[nH]c3ncc(F)cc23)nc2c1CCS2` the CC50 at 120 h [3] was 5.6 µM.

`O=C(O)[C@H]1C2CCC(CC2)[C@@H]1Nc1nc(-c2n[nH]c3ncc(F)cc23)nc2c1SCC2` gave a Tmax [13] of 0.67 h, an AUC [14] of 152000 nM·h and a bioavailability [15] of 57%. It also gave a half-life at 1 µM [1] of over 2.42 h, an AUC [16] of 28700 nM·h and a half-life [17] of 3 h. For the same compound, the clearance [18] was 0.078 L/h/kg, the half-life at 1 µM [2] was 1.71 h and the CC50 at 120 h [3] was 4.9 µM. For the same compound, the Vd [19] was 0.2 L/kg, the half-life at 1 µM [4] was over 2.42 h and the Cmax [20] was 32.6 µM.

`O=C(O)[C@H]1C2CCC(CC2)[C@@H]1Nc1nc(-c2c[nH]c3ccc(F)cc23)ncc1F` showed a CC50 at 120 h [3] of 10 µM.

`O=C(O)[C@H]1C2CCC(CC2)[C@@H]1Nc1nc(-c2c[nH]c3ncc(F)cc23)nc2cccnc12` gave a CC50 at 120 h [3] of 7 µM.

Compound `O=C(O)[C@H]1C2CCC(CC2)[C@@H]1Nc1nc(-c2c[nH]c3ncc(F)cc23)nc2c1CS(=O)(=O)C2` has a CC50 at 120 h [3] of over 50 µM.

`Cc1cnc2c(N[C@H]3C4CCC(CC4)[C@@H]3C(=O)O)nc(-c3c[nH]c4ncc(F)cc34)nc2c1` showed a CC50 at 120 h [3] of 4.9 µM.

Work on `O=C(O)[C@H]1C2CCC(CC2)[C@@H]1Nc1nc(-c2c[nH]c3ncc(F)cc23)nc2cc(F)cnc12` yielded a CC50 at 120 h [3] of 1.4 µM.

Work on `O=C(O)[C@H]1C2CCC(CC2)[C@@H]1Nc1nc(-c2c[nH]c3ncc(F)cc23)nc2c1CCCC2` yielded a CC50 at 120 h [3] of over 50 µM.

For `O=C(O)[C@H]1C2CCC(CC2)[C@@H]1Nc1nc(-c2c[nH]c3ncc(F)cc23)nc2[nH]ccc12`, the CC50 at 120 h [3] was 15 µM.

With `Cc1cccc2nc(-c3c[nH]c4ncc(F)cc34)nc(N[C@H]3C4CCC(CC4)[C@@H]3C(=O)O)c12` the CC50 at 120 h [3] was 4.7 µM.

`O=C(O)[C@H]1C2CCC(CC2)[C@@H]1Nc1nc(-c2c[nH]c3ncc(F)cc23)nc2c1S(=O)(=O)CC2` gave a CC50 at 120 h [3] of over 50 µM.

`O=C(O)[C@H]1C2CCC(CC2)[C@@H]1N1CCOc2cnc(-c3c[nH]c4ncc(F)cc34)nc21` gave a CC50 at 120 h [3] of over 50 µM.

Work on `O=C(O)[C@H]1C2CCC(CC2)[C@@H]1Nc1nc(-c2c[nH]c3ncc(F)cc23)nc2cscc12` yielded a half-life [5] of 1.3 h, an AUC [6] of 48.8 nM·h and a Tmax [7] of 0.33 h. For the same compound, the clearance [8] was 4.42 L/h/kg, the Vd [9] was 5.7 L/kg and the AUC [10] was 252 nM·h. The bioavailability [11] was 10%, the CC50 at 120 h [3] was over 50 µM and the Cmax [12] was 0.0292 µM.

For `Cc1cccc2nc(N[C@H]3C4CCC(CC4)[C@@H]3C(=O)O)nc(-c3c[nH]c4ncc(F)cc34)c12`, the CC50 at 120 h [3] was 2.1 µM.

In the case of `O=C(O)[C@H]1C2CCC(CC2)[C@@H]1n1ccc2cnc(-c3c[nH]c4ncc(F)cc34)nc21`, the CC50 at 120 h [3] is reported as 4 µM.

`O=C(O)[C@H]1C2CCC(CC2)[C@@H]1Nc1nc(-c2c[nH]c3ncc(F)cc23)nc2cc(C(F)F)sc12` gave a CC50 at 120 h [3] of 3.3 µM.

For `O=C(O)[C@H]1C2CCC(CC2)[C@@H]1Nc1nc(-c2c[nH]c3ncc(F)cc23)nc2nccnc12`, the CC50 at 120 h [3] was 46 µM.

`O=C(O)[C@H]1C2CCC(CC2)[C@@H]1Nc1nc(-c2c[nH]c3ncc(F)cc23)nc2sccc12` gave an AUC [6] of 1350 nM·h, a Tmax [7] of 0.83 h and a half-life at 1 µM [1] of 1.74 h. It also gave a half-life at 1 µM [2] of 1.02 h, a CC50 at 120 h [3] of 0.6 µM and a half-life at 1 µM [4] of 1.52 h. For the same compound, the Cmax [12] was 0.509 µM.

In the case of `O=C(O)[C@H]1C2CCC(CC2)[C@@H]1Nc1nc(-c2c[nH]c3ncc(F)cc23)nc2c1SCC2`, the Tmax [13] is reported as 0.25 h, the AUC [14] is reported as 19500 nM·h and the bioavailability [15] is reported as 71%. The half-life at 1 µM [1] was 1.66 h, the AUC [16] was 2780 nM·h and the half-life [17] was 2.3 h. For the same compound, the clearance [18] was 0.828 L/h/kg, the half-life at 1 µM [2] was 0.855 h and the CC50 at 120 h [3] was 4.5 µM. The Vd [19] was 2.3 L/kg, the half-life at 1 µM [4] was 1.92 h and the Cmax [20] was 15 µM.

In the case of `N#Cc1cn([C@H]2C3CCC(CC3)[C@@H]2C(=O)O)c2nc(-c3c[nH]c4ncc(F)cc34)ncc12`, the CC50 at 120 h [3] is reported as 5.4 µM.

For `O=C(O)[C@H]1C2CCC(CC2)[C@@H]1n1cnc2cnc(-c3c[nH]c4ncc(F)cc34)nc21`, the CC50 at 120 h [3] was 21.7 µM.

Compound `O=C(O)[C@H]1C2CCC(CC2)[C@@H]1Nc1nc(-c2n[nH]c3ncc(F)cc23)nc2sccc12` has a half-life at 1 µM [1] of 1.18 h, a half-life at 1 µM [2] of 0.55 h and a CC50 at 120 h [3] of 2.7 µM. For the same compound, the half-life at 1 µM [4] was 1.08 h.

Compound `O=C(O)[C@H]1C2CCC(CC2)[C@@H]1Nc1nc(-c2c[nH]c3ncc(F)cc23)ncc1F` [PIMODIVIR] has a Tmax [13] of 2.5 h, an AUC [14] of 13400 nM·h and a bioavailability [15] of 100%. For the same compound, the half-life at 1 µM [1] was over 2.42 h, the AUC [16] was 1360 nM·h and the half-life [17] was 1.9 h. For the same compound, the clearance [18] was 1.85 L/h/kg, the half-life at 1 µM [2] was over 2.42 h and the CC50 at 120 h [3] was 12 µM. For the same compound, the Vd [19] was 7.1 L/kg, the half-life at 1 µM [4] was over 2.42 h and the Cmax [20] was 2.05 µM.
